According to ChEMBL document CHEMBL4513216, “Probing the Open Global Health Chemical Diversity Library for Multistage-Active Starting Points for Next-Generation Antimalarials” (ACS Infect Dis, 2020):

Assay: Toxicity liver stage against HepG2, at 10uM
Format: cell-based
Parameters: test concentration 10 uM, cell line HepG2-A16-CD81EGFP
Details: human, HepG2-A16-CD81EGFP cells; read-out: INHIBITION
In short: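 Uninfected HepG2-A16-CD81EGFP cells, 3 × 10^3 per well, 1536-well, plated on prespotted compound at 10 μM final, parasite-free screening media added to match infected plates; puromycin 10 μM positive, DMSO 0.5% negative; run in parallel with 48 h PbLuc assay at 37 °C, 5% CO2; viability by CellTiter-Glo luminescence, normalized to controls.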

| Compound | cytotoxicity at 10 µM [%] |
| --- | --- |
| O=C(N1CCOCC1)n1cnc2ccccc21 | -3.11 |
| Cc1ccc(Cl)cc1N1CCN(CC(=O)NC(C)c2ccco2)CC1 (stereo unspecified) | 5.89 |
| COCCOc1ccc(C(=O)N[C@@H]2CNCCC[C@H]2O)cc1 | 4.67 |
| CC1(C)[C@H](Cc2cc(CO)on2)C[C@@H]1N(CC1CC1)CC1CC1 | 3.82 |
| COc1ccc(CN2C[C@@H]3OCC(=O)N(Cc4nccn4C)[C@@H]3C2)cc1 | 4.24 |
| CC(C)NC(=O)COc1cccc(-c2nc(C(C)C)no2)c1 | -5.77 |
| CCC(=O)NC(c1cccnc1)c1cc(C)ccc1C (stereo unspecified) | -2.8 |
| CC(C)[C@H](NC(=O)Cn1nc2c(cc1=O)CCCC2)C(=O)O | 1.85 |
| CN1C(=O)C2(CCN(C(=O)C3CCOCC3)CC2)c2ccccc21 | 2.5 |
| CCN1C(=O)CCC12CCN(C(=O)c1ccco1)CC2 | -3.66 |
| CC(=O)NCC(=O)N1CCC2(CC1)C(=O)N(CC1CC1)c1ccccc12 | -4.1 |
| CC(C)N(C)Cc1cnc2n1CCN(Cc1cccc(C#N)c1)C2 | 7.48 |
| CCOCC1CN(C(=O)C2=CCCC2)Cc2cnn(C)c21 (stereo unspecified) | 1.49 |
| COC(=O)CC1CCN(C(=O)c2ccc(-n3nnnc3C)cc2)CC1 | -6.72 |
| O=C(NCCN1CCCCC1)c1nc(-c2ccc3cc[nH]c3c2)no1 | -8.54 |
| Cn1cc(I)c(C(=O)NCCCn2cc(Br)cn2)n1 | 6.54 |
| CCn1nccc1CNC(=O)NC1CCCCC1 | -27.5 |
| O=C(C1CC1)N1C[C@H]2CCCN(S(=O)(=O)c3cccc(F)c3)[C@H]2C1 | 5.11 |
| CNc1cccc(CC2COCCN(C(=O)c3cnn(C)c3)C2)n1 (stereo unspecified) | 2.64 |
| CC(C)N1CCC(Cn2cc(C(N)=O)cn2)CC1 | 6.39 |
| CC(=O)N1CCn2c(nnc2C2CCCCN2Cc2ccccc2Cl)C1 (stereo unspecified) | 10.6 |
| O=C1CO[C@H]2CN(Cc3cccc4[nH]ccc34)C[C@@H]2N1C1CCOCC1 | -17.3 |
| Nc1nccnc1C1CN(C(=O)c2cnc(C3CC3)nc2)CCO1 (stereo unspecified) | -27 |

| Compound | cytotoxicity at 10 µM [%] |
| --- | --- |
| CC(=O)N1CCCC(c2ncncc2-c2ccncc2)C1 (stereo unspecified) | -15.3 |
| CN1CCCCC1c1ncc2c(n1)CCN(CCCc1ccccc1)C2 (stereo unspecified) | -30.5 |
| c1cc(CN2CCCC(c3nnc(-c4cnccn4)o3)C2)ccn1 (stereo unspecified) | -9.14 |
| Cc1nc(CCC(=O)NC2CCC2)cc(C2CCCNC2)n1 (stereo unspecified) | 1.09 |
| O[C@@H]1CN(Cc2cccnc2)C[C@H]1Oc1ccccc1 | -23.2 |
| CN(C)Cc1ccnc(NS(=O)(=O)Cc2cccc(F)c2)c1 | 1.76 |
| Cc1noc(C)c1CN(C)C(=O)C1CCN(S(N)(=O)=O)CC1 | 7.47 |
| CC(C)(C)n1ncc(C(=O)NCCCC(N)=O)c1C(F)(F)F | 8.85 |
| CSc1c[nH]nc1NS(=O)(=O)c1cc(F)ccc1C | 6.98 |
| CC1CCN(c2ccc(C(=O)N3CCCC3c3ccc[nH]3)cn2)CC1 (stereo unspecified) | 2.84 |
| COC(=O)c1ccc(N(C(=O)c2cscn2)C(C)C)c(C)c1 | 1.7 |
| Cc1cc2n(n1)CC(CNCc1cc(C)on1)CN2 (stereo unspecified) | -7.93 |
| Cc1cc(C)n(CC2CCN(CC(O)COc3ccccc3)CC2)n1 (stereo unspecified) | -5.58 |
| CC1COCCN1C(=O)Cc1cc(Cl)c2c(c1)OCCO2 (stereo unspecified) | -4.29 |
| Cc1c(COc2ccccc2)cccc1NC(=O)N1CC[C@H](O)C1 | 13.7 |
| Fc1ccc(CNCCn2cccn2)cc1F | -8.01 |
| COc1cc(C(C)NCc2cscn2)ccc1SC(F)F (stereo unspecified) | 0.762 |
| CCC(=O)NCC(=O)NC(Cc1ccccc1)c1sccc1C (stereo unspecified) | 9.25 |
| Cc1cc(NC(=O)c2nc(N3CCCC3)ncc2Cl)ccc1Br | -7.2 |
| O=C(c1cc2c([nH]c1=O)CCC2)N1CCCC1c1ccccn1 (stereo unspecified) | -3.18 |
| CC(C)OCCSc1nnnn1C1CCOCC1 | -0.494 |
| CC(c1ccc(C(F)(F)F)cc1)N1CCN(CCS(C)(=O)=O)CC1 (stereo unspecified) | 3.25 |
| CCSc1cc(C(=O)NCCNC(=O)Cc2ccccc2)ccn1 | -6.41 |

| Compound | cytotoxicity at 10 µM [%] |
| --- | --- |
| Cc1cc(NC2CCc3ncnn3C2)n2nc(C(F)(F)F)nc2n1 (stereo unspecified) | 2.93 |
| COc1cc(CNCCNC(=O)c2ccc(O)cc2)ccc1SC | 9.72 |
| CCn1cc(S(=O)(=O)NC(CO)Cc2ccccc2)cn1 (stereo unspecified) | 6.07 |
| CCc1nc(CNC2CCCCNC2=O)cs1 (stereo unspecified) | 8.74 |
| Cc1ccc(CNCc2c[nH]nc2C(C)(C)C)c(OC2CCOC2)c1 (stereo unspecified) | 13.8 |
| N#Cc1ccc(N2CCN(c3cnccn3)CC2)c(C(F)(F)F)c1 | 46.6 |
| NS(=O)(=O)c1cnn(CCC(=O)N(C2CCCCC2)C2CC2)c1 | -0.157 |
| CCC1C(=O)NCCN1c1ccnc(C(C)(C)C)n1 (stereo unspecified) | -8.37 |
| CCC1C(=O)NCCN1c1cc(C)ncn1 (stereo unspecified) | 3.41 |
| CCS(=O)(=O)NC(CCSC)C(=O)Nc1cccc(C)c1C (stereo unspecified) | -2.51 |
| CCOCCN1CCN(CCOCC(F)(F)F)CC1 | 1.83 |
| Cc1cccc(C)c1CCNC(=O)N1CCCC2(C1)OCCO2 | -3.47 |
| O=C(CN1CCCCC1Cn1cccn1)NC1CCN(C2CC2)CC1 (stereo unspecified) | -4.43 |
| Cn1cccc1CNC(=O)N(CCO)C1CCCc2ccccc21 (stereo unspecified) | -7.45 |
| CC(=O)NC(C)c1ccc(OCC2CC2)c(F)c1 (stereo unspecified) | -7.81 |
| Cc1csc(CNC(=O)Nc2cc(C(F)(F)F)c[nH]c2=O)n1 | -13.7 |
| COC(=O)CS(=O)(=O)CCC(=O)N1CCCC1c1ccsc1 (stereo unspecified) | -16.5 |
| Cc1ccc(N2CCC3(CCN(C(N)=O)CC3)CC2)nn1 | 1.62 |
| CC(C)(C)NC(=O)CN1CCCC(c2ccc(C(=O)O)cc2)C1 (stereo unspecified) | -6.17 |
| Cc1cnn(C2(C(=O)O)CCN(c3ccnc4cc(Cl)ccc34)CC2)c1 | -6.07 |
| CSc1ccc(CN(CCO)C(=O)CCc2ccc(O)cc2)cc1 | -0.711 |
| Cc1ccsc1CN(C)c1cc(N2CCOCC2)ncn1 | -0.33 |
| COc1ccc(CCn2ccnc2-c2cc3n(n2)CCCNC3)cc1 | 8.07 |

| Compound | cytotoxicity at 10 µM [%] |
| --- | --- |
| O=C1CC(C(=O)O)C2(CCN(C(=O)Nc3ccccc3Cl)CC2)N1 (stereo unspecified) | 2.14 |
| Cc1cc(C[C@@H]2COC[C@@H]2NC(=O)CNC(=O)N(C)C)on1 | 2.57 |
| COCc1ncc(CN2CCC(Oc3ccccc3C)CC2)cn1 | 1.09 |
| CC[C@H]1COCCN1C(=O)c1cnc(-c2ccccc2)nc1C | 2.84 |
| CC(C)c1cc(C(=O)N2CCN(CC3CC3)[C@@H]3CS(=O)(=O)C[C@@H]32)no1 | -2.19 |
| O=C1CCCc2occ(C(=O)N3CCCC(O)(CO)C3)c21 (stereo unspecified) | -10.1 |
| Cc1ncc(C(=O)N2CCC(N3C[C@@H](C)O[C@@H](C)C3)CC2)c(=O)[nH]1 | 3.42 |
| Cn1nc(CO)c2c1CCN(c1ncnc3c1CCNCC3)C2 | 0.549 |
| c1cc2c(cc1-n1nc(C3CC3)nc1-c1csnn1)OCCO2 | 9.46 |
| CC1CCN(CCCNS(=O)(=O)Cc2ccccc2F)CC1 | -8.79 |
| CCCS(=O)(=O)N1CCN(c2cc(-n3cnc(C)c3C)ncn2)CC1 | 5.54 |
| Cc1cc(O)nc(C2CCCN(Cc3ccncc3)C2)n1 (stereo unspecified) | -2.81 |
| Cc1cc2cc(C(=O)N3CC[C@H](O)[C@]4(CCCO4)C3)ccc2o1 | 1.01 |
| Cc1cccnc1C(=O)N1CCCCC1c1[nH]ncc1S(C)(=O)=O (stereo unspecified) | 5.92 |
| CC(C)CN1CC(C(=O)NCc2ccnc(-n3cccn3)c2)CC1=O (stereo unspecified) | -5.48 |
| Cn1ccc(CN2CCC(CC(=O)NC3CCCC3)CC2)cc1=O | -16.8 |
| c1ccc(COc2ccccc2CNC2CCc3ncnn3C2)cc1 (stereo unspecified) | -10.2 |
| Cc1cc(CN(C)C(=O)NC2CCN(c3ncccn3)CC2)no1 | -12.8 |
| Cc1cc(C)n(CC2CCCN2C(=O)CCc2ccco2)n1 (stereo unspecified) | -3.75 |
| Cc1nc(CNCC2CN(C3CC3)CCO2)cs1 (stereo unspecified) | -10.1 |
| Cc1cc(C(=O)N2CCCC(n3ccnc3)C2)c(C)n1C1CC1 (stereo unspecified) | 1.19 |
| Cc1noc(Cl)c1CC(=O)N1CCCC(n2cccn2)C1 (stereo unspecified) | -6.14 |
| CN(Cc1nnc(C2CC2)n1C)C1CCN(Cc2ccc(F)cc2)C1 (stereo unspecified) | -7.17 |

| Compound | cytotoxicity at 10 µM [%] |
| --- | --- |
| COc1ccc(CNCc2ccnc(N3CCOCC3)c2)cc1OC | 1.64 |
| CN1CCOC(CNC(=O)CCCOCCc2ccccc2)C1 (stereo unspecified) | -3.56 |
| CC(C)c1noc(CCCC(=O)N2CCC(Cc3cccnc3)CC2)n1 | -5.43 |
| Cc1cc(CN(C)C(=O)NCc2cccc(N3CCCC3=O)c2)no1 | -12.4 |
| COCCOc1ccc(NC(=O)C2CCCN(C(N)=O)C2)cn1 (stereo unspecified) | -8.9 |
| Cc1cccc(-c2nc(CN(Cc3cccs3)CC3CCCO3)no2)c1 (stereo unspecified) | -3.01 |
| CS(=O)(=O)N1CCC(NC(=O)COc2ccc(Cl)c(Cl)c2)CC1 | -6.46 |
| CCN(Cc1nc2c(cnn2C)c(=O)[nH]1)c1cccc(Cl)c1 | 1.18 |
| Cc1nc(CN(C)C2CCN(Cc3ccc4c(c3)OCCO4)C2)no1 (stereo unspecified) | -4.79 |
| Fc1ccc(-c2cnc(C3CCCN3)cn2)cc1 (stereo unspecified) | -2.79 |
| O=C(Nc1cnccn1)[C@H]1CO[C@H]2CCN(c3ncc(F)cn3)C[C@H]2C1 | 1.2 |
| Cc1cnc(N2CC3(CCN(Cc4cccnc4)C3)C2)nc1 | -2.36 |
| CC(C)CN1CCC2(C=C(C(=O)NC3CC3)c3ccccc32)CC1 | 1.11 |
| CN(C)[C@@H]1CCN(c2ncccn2)[C@H]1Cc1ccncc1 | -17.9 |
| O=C1COC2(CCN(Cc3cccs3)CC2)CN1c1ccccc1 | -4.63 |
| Cn1cc(N2CCC3(CCN(Cc4cccnc4)C3)C2=O)cn1 (stereo unspecified) | 3.63 |
| CN(C)CCn1c([C@@H]2CCCO2)cc2cccnc21 | -25.4 |
| Cc1noc(C)c1CN1CC[C@@H]2O[C@@H](COCC(C)C)CC[C@@H]21 | -0.125 |
| Cc1ccoc1C1=NNC(=CN2CCCC(Cn3cncn3)C2)O1 (stereo unspecified) | -2.07 |
